As usually defined, the EC50 is the concentration needed to bring the measured effect to its halfway point.

Structures are written as SMILES. A value given as a limit tells only on which side of the number the result lay.

For one series, the target named is T1, Cytochrome P450 1A2 (Homo sapiens, UniProt P05177).
T1 sequence (P05177 whole entry): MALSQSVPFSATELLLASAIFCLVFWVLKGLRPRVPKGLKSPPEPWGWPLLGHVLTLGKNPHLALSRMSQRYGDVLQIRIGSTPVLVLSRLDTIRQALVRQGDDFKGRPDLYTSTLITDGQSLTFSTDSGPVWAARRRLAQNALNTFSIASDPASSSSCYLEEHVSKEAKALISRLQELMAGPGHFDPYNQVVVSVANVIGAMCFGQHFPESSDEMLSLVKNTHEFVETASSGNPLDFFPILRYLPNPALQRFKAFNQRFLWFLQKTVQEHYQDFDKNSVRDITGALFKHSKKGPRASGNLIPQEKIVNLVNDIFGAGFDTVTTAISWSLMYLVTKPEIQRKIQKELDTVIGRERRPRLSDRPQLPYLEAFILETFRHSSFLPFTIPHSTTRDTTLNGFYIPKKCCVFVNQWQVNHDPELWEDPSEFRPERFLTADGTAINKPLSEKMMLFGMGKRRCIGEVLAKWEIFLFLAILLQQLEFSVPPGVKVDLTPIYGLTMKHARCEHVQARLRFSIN
In words: ChEBML_1679936. The source says: Induction of CYP1A2 in cryopreserved human hepatocytes measured after 48 hrs

Series [1] has as its target T2, Muscarinic acetylcholine receptor M4 (Homo sapiens, UniProt P08173).
T2 sequence (P08173 whole entry): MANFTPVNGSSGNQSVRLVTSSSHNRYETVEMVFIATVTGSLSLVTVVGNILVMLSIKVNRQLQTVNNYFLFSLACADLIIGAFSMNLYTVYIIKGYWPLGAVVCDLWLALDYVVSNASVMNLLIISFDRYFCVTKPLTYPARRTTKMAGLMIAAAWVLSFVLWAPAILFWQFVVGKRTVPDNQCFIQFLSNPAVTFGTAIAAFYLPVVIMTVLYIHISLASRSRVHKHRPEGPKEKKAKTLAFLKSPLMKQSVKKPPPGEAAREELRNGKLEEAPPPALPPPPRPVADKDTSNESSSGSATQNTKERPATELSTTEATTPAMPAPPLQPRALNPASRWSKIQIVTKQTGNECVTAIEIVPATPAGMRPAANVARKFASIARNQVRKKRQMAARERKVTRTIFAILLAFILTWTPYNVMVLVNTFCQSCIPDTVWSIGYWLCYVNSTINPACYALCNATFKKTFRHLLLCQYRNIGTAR
In words: ChEBML_1679899. The source says:
(§1) Positive allosteric modulation of human M4 receptor expressed in CHO cells coexpressing Gqi5 assessed as increase in acetylcholine-induced calcium mobilization

Series [2] has as its target T2, Muscarinic acetylcholine receptor M4. The description is as §1. The method, boiled down:
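Calcium mobilization in CHO cells expressing hM4 with Gqi5. Compound added in presence of a fixed EC20 concentration of acetylcholine. Values are means of three independent experiments, each run in triplicate.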

The compound `Cc1nnc2sc(C(=O)NCc3ccc(-c4cccnc4F)cc3)c(N)c2c1C` had a 50% effective concentration (EC50) at Cytochrome P450 1A2 of over 50 µM.
In the case of `Cc1cc(-c2ccc(CNC(=O)c3sc4nnc(C)c(C)c4c3N)cc2)cnc1F`, a half-maximal effect in series [1] (EC50) was put at 0.776 µM.
Take `Cc1nnc2sc(C(=O)NCc3ccc(-c4ccnc(F)c4)cc3)c(N)c2c1C`: the concentration for a half-maximal effect (EC50) in series [2] amounted to 0.049 µM.
Still for that read-out and setting: in the case of `Cc1nnc2sc(C(=O)NCc3ccc(-c4ccncc4)cc3)c(N)c2c1C` it was 0.0269 µM.
For `Cc1nnc2sc(C(=O)NCc3ccc(-c4cccnc4)cc3)c(N)c2c1C`, the EC50 in series [1] amounted to 0.0631 µM.
Consider `Cc1nnc2sc(C(=O)NCc3ccc(-c4cnccn4)cc3)c(N)c2c1C`, for which, in series [2], the EC50 came to 0.1 µM.

Source of the values: BindingDB's records for doi:10.1016/j.bmcl.2017.04.043 (Vanderbilt University Medical Center, 2017).
